From ChEMBL document CHEMBL1155459, “On-bead screening of a combinatorial fumaric acid derived peptide library yields antiplasmodial cysteine protease inhibitors with unusual peptide sequences” (J Med Chem, 2009)
Activity calls are given as the source filed them. The calls are words filed in the database; no cut-off is given here. Square brackets hold non-standard residues; d marks the D form. Peptide text beside a SMILES is read from it. * marks the point of attachment. Fumaroyl(AlaGlyPheOH) = C[C@H](NC(=O)/C=C/C(=O)*)C(=O)NCC(=O)N[C@@H](Cc1ccccc1)C(=O)O; Fumaroyl(GlyGlyPheOH) = O=C(/C=C/C(=O)*)NCC(=O)NCC(=O)N[C@@H](Cc1ccccc1)C(=O)O; Chg = N[C@H](C(=O)O)C1CCCCC1; Dap = NC[C@H](N)C(=O)O

Tests used:
[1] = biological target: Rhodesain (Trypanosoma brucei rhodesiense) (UniProt Q95PM0); experiment: Inhibition of Trypanosoma brucei rhodesiense recombinant rhodesain at 100 uM
Chain of Rhodesain (Trypanosoma brucei rhodesiense) (Q95PM0 1-450): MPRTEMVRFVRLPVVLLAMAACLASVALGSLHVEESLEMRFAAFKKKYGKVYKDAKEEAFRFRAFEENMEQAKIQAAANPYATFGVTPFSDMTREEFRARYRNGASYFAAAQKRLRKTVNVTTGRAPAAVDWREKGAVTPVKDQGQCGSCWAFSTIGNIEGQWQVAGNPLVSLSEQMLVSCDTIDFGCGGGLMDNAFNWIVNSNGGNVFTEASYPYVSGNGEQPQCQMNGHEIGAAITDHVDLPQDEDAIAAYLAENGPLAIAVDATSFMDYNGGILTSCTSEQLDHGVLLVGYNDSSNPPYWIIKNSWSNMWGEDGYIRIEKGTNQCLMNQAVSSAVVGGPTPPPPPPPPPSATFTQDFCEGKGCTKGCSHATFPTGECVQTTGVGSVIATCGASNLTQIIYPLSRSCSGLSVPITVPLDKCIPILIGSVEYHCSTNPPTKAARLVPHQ
Procedure, shortened: (§1)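 Single-point screen at 100 μM inhibitor (final). Recombinant enzyme in 50 mM acetate pH 5.5, 5 mM EDTA, 200 mM NaCl, 5 mM DTT, 10% DMSO final; Cbz-Phe-Arg-AMC 40 μM (or Cbz-Leu-Arg-AMC 25 μM) hydrolysis followed by fluorescence (ex 380/em 460 nm). % inhibition = 100(1 − vi/vc) from progress-curve slopes vs DMSO control; at least two independent assays.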

[2] = Inhibition of Plasmodium falciparum falcipain-2 after 12 hrs by fluorescence spectroscopy-based on-bead assay; design: concentration or dose not given beside the values; conditions: concentration not given here
Procedure, shortened: (§2)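 Library members on resin (PEGA, theoretical loading 0.40 mmol/g; added as DMSO suspension, 0.64 mM final inhibitor) preincubated with enzyme 12 h, then Cbz-Phe-Arg-AMC 40 μM added; AMC release followed by fluorescence (ex 380/em 460 nm). Kinetics compared with inhibitor-free amino-PEGA resin.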

[3] = system: Plasmodium falciparum; experiment: Inhibition of Plasmodium falciparum recombinant falcipain-2 expressed in Escherichia coli at 100 uM after 20 min by spectrofluorometry; procedure, shortened: as §1
[4] = biological target: Rhodesain (Trypanosoma brucei rhodesiense) (UniProt Q95PM0); experiment: Inhibition of Trypanosoma brucei rhodesiense rhodesain after 12 hrs by fluorescence spectroscopy-based on-bead assay; design: concentration or dose not given beside the values; conditions: concentration not given here; procedure, shortened: as §2
[5] = biological target: Cathepsin B (Homo sapiens, UniProt P07858); experiment: Inhibition of human liver cathepsin B at 100 uM
[6] = biological target: Rhodesain (Trypanosoma brucei rhodesiense, UniProt Q95PM0); experiment: Inhibition of Trypanosoma brucei rhodesiense recombinant rhodesain
Chain of Rhodesain (Q95PM0 whole entry): as the sequence (Q95PM0 1-450) above

[7] = biological target: Procathepsin L (Bos taurus, UniProt P25975); experiment: Inhibition of bovine spleen cathepsin L
Chain of Procathepsin L (P25975 whole entry): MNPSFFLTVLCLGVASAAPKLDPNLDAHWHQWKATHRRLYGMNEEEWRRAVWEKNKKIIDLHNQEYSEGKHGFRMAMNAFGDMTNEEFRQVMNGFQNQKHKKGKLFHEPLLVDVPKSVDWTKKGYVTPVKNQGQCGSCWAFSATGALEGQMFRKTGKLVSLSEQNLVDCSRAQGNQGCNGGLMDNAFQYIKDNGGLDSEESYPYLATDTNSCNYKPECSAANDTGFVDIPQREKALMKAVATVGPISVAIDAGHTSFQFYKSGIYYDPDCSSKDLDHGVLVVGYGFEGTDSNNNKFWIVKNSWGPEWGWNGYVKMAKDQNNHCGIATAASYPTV
Procedure, shortened: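 Cathepsin L (bovine spleen) or B (human liver) hydrolysis of Cbz-Phe-Arg-AMC (40 μM) followed by fluorescence for 5-10 min without preincubation at 0.1-80 μM inhibitor, 10% DMSO final.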

[8] = Inhibition of Plasmodium falciparum recombinant falcipain-2 expressed in Escherichia coli after 20 min using Cbz-Phe-Arg-AMC as substrate by spectrofluorometry; conditions: in the assay text read “over 5-10 min” for “after 20 min”
Procedure, shortened: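 Continuous assay without preincubation. Recombinant falcipain-2 in 50 mM acetate pH 5.5, 5 mM EDTA, 200 mM NaCl, 5 mM DTT, 10% DMSO final; Cbz-Phe-Arg-AMC (40 μM, Km 21.5 μM) or Cbz-Leu-Arg-AMC (25 μM, Km 8.4 μM). Fluorescence monitored 5-10 min at 0.1-80 μM inhibitor. Ki from Dixon plot, corrected to zero substrate; at least two independent assays.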

[9] = system: Plasmodium falciparum; experiment: Antiplasmodial activity against Plasmodium falciparum FCBR by fluorometric method; type: functional, organism-based, FCBR/Columbia
[10] = system: Trypanosoma brucei brucei; experiment: Antitrypanosomal activity against Trypanosoma brucei brucei; type: functional, organism-based; conditions: Trypanosoma brucei; read-out: IC50

Compound	inhibition [1]	inhibition [2]	inhibition [3]	inhibition [4]	inhibition [5]	other results
Cc1ccc(C(=O)Nc2ccc(S(=O)(=O)O)c3cc(S(=O)(=O)O)cc(S(=O)(=O)O)c23)cc1NC(=O)c1cccc(NC(=O)Nc2cccc(C(=O)Nc3cc(C(=O)Nc4ccc(S(=O)(=O)O)c5cc(S(=O)(=O)O)cc(S(=O)(=O)O)c45)ccc3C)c2)c1	32%					
CC(C)C[C@H](NC(=O)[C@H](CCC(N)=O)NC(=O)/C=C/C(=O)N[C@@H](C)C(=O)NCC(=O)N[C@@H](Cc1ccccc1)C(=O)O)C(=O)N[C@H](C(=O)N[C@H](C(N)=O)C(C)C)C(C)C (HELM PEPTIDE1{[C[C@H](NC(=O)/C=C/C(=O)[*:2])C(=O)NCC(=O)N[C@@H](Cc1ccccc1)C(=O)O].Q.L.V.V.[am]}$$$$V2.0)	37%	48%	45%	64%	23%	
CC(C)C[C@H](NC(=O)[C@H](C)NC(=O)/C=C/C(=O)NCC(=O)NCC(=O)N[C@@H](Cc1ccccc1)C(=O)O)C(=O)N[C@@H](CC(C)C)C(=O)N[C@H](C(N)=O)C(C)C (HELM PEPTIDE1{[O=C(/C=C/C(=O)[*:2])NCC(=O)NCC(=O)N[C@@H](Cc1ccccc1)C(=O)O].A.L.L.V.[am]}$$$$V2.0)	99%	55%	73%	65%	38%	Ki [6]: 1 µM; Ki [7]: 30.7 µM
CC(C)C[C@H](NC(=O)[C@H](Cc1ccccc1)NC(=O)[C@H](CC(N)=O)NC(=O)/C=C/C(=O)NCC(=O)NCC(=O)N[C@@H](Cc1ccccc1)C(=O)O)C(=O)N[C@H](C(N)=O)C(C)C (HELM PEPTIDE1{[O=C(/C=C/C(=O)[*:2])NCC(=O)NCC(=O)N[C@@H](Cc1ccccc1)C(=O)O].N.F.L.V.[am]}$$$$V2.0)	6%	70%	49%	61%	24%	
CC(C)C[C@H](NC(=O)[C@H](CC(N)=O)NC(=O)/C=C/C(=O)NCC(=O)NCC(=O)N[C@@H](Cc1ccccc1)C(=O)O)C(=O)N[C@@H](C)C(=O)N[C@H](C(N)=O)C(C)C (HELM PEPTIDE1{[O=C(/C=C/C(=O)[*:2])NCC(=O)NCC(=O)N[C@@H](Cc1ccccc1)C(=O)O].N.L.A.V.[am]}$$$$V2.0)	8%	41%	33%	24%	17%	Ki [8]: 67.5 µM
CC(C)C[C@H](NC(=O)[C@H](CC(N)=O)NC(=O)/C=C/C(=O)NCC(=O)NCC(=O)N[C@@H](Cc1ccccc1)C(=O)O)C(=O)N[C@@H](CC(C)C)C(=O)N[C@H](C(N)=O)C(C)C (HELM PEPTIDE1{[O=C(/C=C/C(=O)[*:2])NCC(=O)NCC(=O)N[C@@H](Cc1ccccc1)C(=O)O].N.L.L.V.[am]}$$$$V2.0)	63%	70%	92%	71%	21%	Ki [8]: 10.1 µM; IC50 ([9]; Plasmodium falciparum, FCBR/Columbia, read-out: IC50): 74 µM; Ki [6]: 2.7 µM
CC(C)C[C@H](NC(=O)[C@@H](NC(=O)[C@H](CC(N)=O)NC(=O)/C=C/C(=O)NCC(=O)NCC(=O)N[C@@H](Cc1ccccc1)C(=O)O)c1ccccc1)C(=O)N[C@H](C(N)=O)C(C)C (HELM PEPTIDE1{[O=C(/C=C/C(=O)[*:2])NCC(=O)NCC(=O)N[C@@H](Cc1ccccc1)C(=O)O].N.[Phg].L.V.[am]}$$$$V2.0)	26%	51%	76%	50%	13%	Ki [8]: 21.3 µM; IC50 [9]: Not Active
CC(=O)NC[C@H](NC(=O)/C=C/C(=O)NCC(=O)NCC(=O)N[C@@H](Cc1ccccc1)C(=O)O)C(=O)N[C@@H](CC(C)C)C(=O)N[C@@H](C)C(=O)N[C@H](C(N)=O)C(C)C (HELM PEPTIDE1{[O=C(/C=C/C(=O)[*:2])NCC(=O)NCC(=O)N[C@@H](Cc1ccccc1)C(=O)O].[O=C([C@H](CN[*:3])N[*:1])[*:2]].L.A.V.[am]}|PEPTIDE2{[ac]}$PEPTIDE1,PEPTIDE2,2:R3-1:R2$$$V2.0)	30%	32%	18%	32%	inactive	Ki [7]: 20.8 µM
CC(=O)NC[C@H](NC(=O)/C=C/C(=O)NCC(=O)NCC(=O)N[C@@H](Cc1ccccc1)C(=O)O)C(=O)N[C@H](C(=O)N[C@@H](CC(C)C)C(=O)N[C@H](C(N)=O)C(C)C)c1ccccc1 (HELM PEPTIDE1{[O=C(/C=C/C(=O)[*:2])NCC(=O)NCC(=O)N[C@@H](Cc1ccccc1)C(=O)O].[O=C([C@H](CN[*:3])N[*:1])[*:2]].[Phg].L.V.[am]}|PEPTIDE2{[ac]}$PEPTIDE1,PEPTIDE2,2:R3-1:R2$$$V2.0)		38%		66%		
CC(=O)NC[C@H](NC(=O)/C=C/C(=O)NCC(=O)NCC(=O)N[C@@H](Cc1ccccc1)C(=O)O)C(=O)N[C@H](C(=O)N[C@H](C(=O)N[C@H](C(N)=O)C(C)C)C(C)C)c1ccccc1 (HELM PEPTIDE1{[O=C(/C=C/C(=O)[*:2])NCC(=O)NCC(=O)N[C@@H](Cc1ccccc1)C(=O)O].[O=C([C@H](CN[*:3])N[*:1])[*:2]].[Phg].V.V.[am]}|PEPTIDE2{[ac]}$PEPTIDE1,PEPTIDE2,2:R3-1:R2$$$V2.0)		25%		40%		
CC(=O)NC[C@H](NC(=O)/C=C/C(=O)N[C@@H](C)C(=O)NCC(=O)N[C@@H](Cc1ccccc1)C(=O)O)C(=O)N[C@H](C(=O)N[C@@H](C)C(=O)N[C@H](C(N)=O)C(C)C)C1CCCCC1 ({Fumaroyl(AlaGlyPheOH)}-[Dap](Ac)[Chg]AV-NH2)		35%		29%		
CC(=O)NC[C@H](NC(=O)/C=C/C(=O)N[C@@H](C)C(=O)NCC(=O)N[C@@H](Cc1ccccc1)C(=O)O)C(=O)N[C@H](C(=O)N[C@@H](CC(C)C)C(=O)N[C@H](C(N)=O)C(C)C)C1CCCCC1 ({Fumaroyl(AlaGlyPheOH)}-[Dap](Ac)[Chg]LV-NH2)		56%		51%		
CC(=O)NC[C@H](NC(=O)/C=C/C(=O)N[C@@H](C)C(=O)NCC(=O)N[C@@H](Cc1ccccc1)C(=O)O)C(=O)N[C@H](C(=O)N[C@H](C(=O)N[C@H](C(N)=O)C(C)C)C(C)C)C1CCCCC1 ({Fumaroyl(AlaGlyPheOH)}-[Dap](Ac)[Chg]VV-NH2)		40%		46%		
CC(=O)NC[C@H](NC(=O)/C=C/C(=O)NCC(=O)NCC(=O)N[C@@H](Cc1ccccc1)C(=O)O)C(=O)N[C@H](C(=O)N[C@@H](CC(C)C)C(=O)N[C@H](C(N)=O)C(C)C)C1CCCCC1 ({Fumaroyl(GlyGlyPheOH)}-[Dap](Ac)[Chg]LV-NH2)		26%		75%		
CC(=O)NC[C@H](NC(=O)/C=C/C(=O)NCC(=O)NCC(=O)N[C@@H](Cc1ccccc1)C(=O)O)C(=O)N[C@H](C(=O)N[C@H](C(=O)N[C@H](C(N)=O)C(C)C)C(C)C)C1CCCCC1 ({Fumaroyl(GlyGlyPheOH)}-[Dap](Ac)[Chg]VV-NH2)		52%		52%		
NCCCC(N)(C(=O)O)C(F)F (stereo unspecified) [EFLORNITHINE]	31%					IC50 [10]: 30.7 µM
